Measurements: EPA's CvTdb concentration-time database

What was measured:
Mouse [1] = assay: concentration in plasma after dosing; details: dosed: 2,4-Dichlorophenoxyacetic acid, 1.0 mg/kg, oral, Male, B6C3F1
Hamster = assay: concentration in plasma after dosing; details: dosed: 2,4-Dichlorophenoxyacetic acid, 8.0 mg/kg, oral, Male, Syrian Golden
How it was run: (§1)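 Sampling and analytical methods are those of each source and frequently went unreported. The concentration-versus-time and amount-versus-time points were compiled from published in vivo toxicokinetic studies and two structured collections. Most were digitised from plot screenshots with WebPlotDigitizer, with others copied from tables, in the reported units.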

Rat [2] = assay: concentration in plasma after dosing; details: dosed: 2-Hydroxy-4-methoxybenzophenone, 500 mg/kg, oral, Female, F344
Mouse [3] = assay: concentration in plasma after dosing; details: 0.25 h; dosed: 2-Hydroxy-4-methoxybenzophenone; 250 mg/kg; oral; Male; B6C3F1
human = assay: amount in urine after dosing (umol)
How it was run: as §1

Rat [4] = assay: concentration in plasma after dosing; details: dosed: Methyleugenol, 37 mg/kg, oral, Female, F344/N
Rat [5] = assay: concentration in plasma after dosing; details: dosed: Methyleugenol, 37 mg/kg, oral, Male, F344/N
Rat [6] = assay: concentration in liver after dosing; details: 3 h; dosed: Perfluorohexane-1-sulphonic acid – potassium salt; 16 mg/kg; oral; Female; F344
Rat [7] = assay: concentration in brain after dosing; details: 192 h; dosed: Perfluorohexane-1-sulphonic acid – potassium salt; 16 mg/kg; oral; Female; F344
Rat [8] = assay: concentration in plasma after dosing; details: dosed: Perfluorohexane-1-sulphonic acid – potassium salt, 4 mg/kg, oral, Male, F344
Rat [9] = assay: concentration in kidney after dosing; details: 192 h; dosed: Perfluorohexane-1-sulphonic acid – potassium salt; 16 mg/kg; oral; Female; F344
Rat [10] = assay: concentration in plasma after dosing; details: 6 h; dosed: Primidone; 130 mg/kg; oral; Female; F344
Rat [11] = assay: concentration in plasma after dosing; details: 20 min; dosed: Pyridine; 10 mg/kg; iv; Male; F344
Rat [12] = assay: concentration in brain after dosing; details: 10 min; dosed: alpha-Thujone; 25 mg/kg; oral; Male; Harlan Sprague Dawley
Rat [13] = assay: concentration in brain after dosing; details: 5 min; dosed: alpha-Thujone; 50 mg/kg; oral; Female; Harlan Sprague Dawley
Rat [14] = assay: concentration in brain after dosing; details: 10 min; dosed: alpha-Thujone; 25 mg/kg; oral; Male; Harlan Sprague Dawley; remark: listed apart in the source
Rat [15] = assay: concentration in brain after dosing; details: 5 min; dosed: alpha-Thujone; 25 mg/kg; oral; Male; Harlan Sprague Dawley
Rat [16] = assay: concentration in plasma after dosing; details: 6 h; dosed: alpha-Thujone; 25 mg/kg; oral; Male; Harlan Sprague Dawley
Rat [17] = assay: concentration in plasma after dosing; details: 10 min; dosed: alpha-Thujone; 50 mg/kg; oral; Female; Harlan Sprague Dawley
Rat [18] = assay: concentration in plasma after dosing; details: 6 h; dosed: alpha-Thujone; 50 mg/kg; oral; Female; Harlan Sprague Dawley
Rat [19] = assay: concentration in plasma after dosing; details: 5 min; dosed: alpha-Thujone; 25 mg/kg; oral; Male; Harlan Sprague Dawley

O=C(O)COc1ccc(Cl)cc1Cl [2,4-Dichlorophenoxyacetic acid]
concentration in plasma [ng/mL]
Details	Hamster	Mouse [1]
0.25 h	21800	1400
0.5 h	8620	1920
1 h	1740	–
1.5 h	761	–
2 h	1360	531
2.5 h	115	–
2.5 min	–	1660
3 h	–	476
4 h	–	200
5 min	25700	3440
6 h	466	–
10 h	–	734
10 min	–	2340

O=C(c1ccccc1)c1ccc(O)cc1O [2,4-Dihydroxybenzophenone]
Rat [2]
Details	concentration in plasma [ng/mL]
10 h	150
10 min	258

Details	concentration in plasma [ng/mL]
Mouse [3]	1130

CC(C)(O)CO [2-methyl-1,2-propanediol]
amount in urine, human, inhalation, duration: 4 hr
Details	dosed: ethyl tert-butyl ether	dosed: methyl tert-butyl ether
0 h, 4.5 ppm	0.545	1.1
0.1089 h, 38.7 ppm	–	7.53
0.1579 h, 40.6 ppm	3.98	–
5.975 h, 4.5 ppm	2.4	–
6 h, 40.6 ppm	14.9	–
6.195 h, 38.7 ppm	–	37
6.261 h, 4.5 ppm	–	3.42
11.95 h, 38.7 ppm	–	45.2
12 h, 40.6 ppm	24.1	–
12.1 h, 4.5 ppm	–	4.96
12.15 h, 4.5 ppm	2.89	–
18 h, 40.6 ppm	19.9	–
18.07 h, 4.5 ppm	3.11	–
18.16 h, 4.5 ppm	–	2.54
18.22 h, 38.7 ppm	–	35.6
23.96 h, 38.7 ppm	–	26
24 h, 4.5 ppm	–	3.2
24 h, 40.6 ppm	12.5	–
24.03 h, 4.5 ppm	2.35	–
29.89 h, 40.6 ppm	7.97	–
30.14 h, 38.7 ppm	–	28.1
30.16 h, 4.5 ppm	–	2.54
30.2 h, 4.5 ppm	1.53	–
35.98 h, 38.7 ppm	–	17.1
36 h, 4.5 ppm	–	1.32
36.11 h, 40.6 ppm	7.37	–
36.16 h, 4.5 ppm	1.04	–
42.11 h, 40.6 ppm	4.98	–
42.12 h, 4.5 ppm	0.655	–
42.15 h, 38.7 ppm	–	8.9
42.16 h, 4.5 ppm	–	0.662
48 h, 38.7 ppm	–	5.48
48.11 h, 40.6 ppm	3.19	–
48.3 h, 4.5 ppm	0.6	–
54.05 h, 40.6 ppm	2.39	–
54.07 h, 38.7 ppm	–	4.79
60.03 h, 38.7 ppm	–	3.42
60.16 h, 40.6 ppm	2.19	–
66.09 h, 38.7 ppm	–	3.42
66.11 h, 40.6 ppm	1.59	–
71.95 h, 38.7 ppm	–	1.37
72.05 h, 40.6 ppm	1.59	–

amount in urine, human, dosed: methyl tert-butyl ether, oral
Details	5 mg	15 mg
0 h	0.0411	–
5.848 h	–	2.13
6.268 h	0.795	–
12.12 h	1.23	3.38
17.99 h	–	2.7
18.39 h	1.15	–
24.17 h	–	1.82
24.44 h	0.658	–
30.03 h	–	1.82
30.29 h	0.616	–
36.11 h	–	1.02
36.35 h	0.384	–
41.98 h	–	0.46
42.2 h	0.233	–
48.05 h	–	0.462
48.26 h	0.123	–
53.91 h	–	0.224
54.42 h	0.123	–
59.78 h	–	0.146
60.27 h	0.0411	–
65.95 h	–	0.0276

C=CCc1ccc(OC)c(OC)c1 [Methyleugenol]
concentration in plasma [ng/mL]
Details	1.5 h	6 h	8 h	10 min
Rat [4]	–	8.85	–	254
Rat [5]	148	–	8.19	–

O=S(=O)([O-])C(F)(F)C(F)(F)C(F)(F)C(F)(F)C(F)(F)C(F)(F)F.[K+] [Perfluorohexane-1-sulphonic acid – potassium salt]
Details	concentration in brain [ng/g]	concentration in kidney [ng/g]	concentration in liver [ng/g]
Rat [6]	–	–	63900
Rat [7]	834	–	–
Rat [9]	–	16700	–

Rat [8]
Details	concentration in plasma [ng/mL]
1 h	23200
24 h	28900
864 h	9040

CCC1(c2ccccc2)C(=O)NCNC1=O [Primidone]
Details	concentration in plasma [ng/mL]
Rat [10]	74300

c1ccncc1 [Pyridine]
Details	concentration in plasma [ng/mL]
Rat [11]	4020

CC(C)[C@]12CC(=O)[C@H](C)[C@H]1C2 [alpha-Thujone]
Details	concentration in brain [ng/g]	concentration in plasma [ng/mL]
Rat [12]	765	–
Rat [13]	105	–
Rat [14]	1080	–
Rat [15]	360	–
Rat [16]	–	42.9
Rat [17]	–	1160
Rat [18]	–	192
Rat [19]	–	93.4
